Converted amounts (≈) assume the structure as drawn. The source made the active and inactive calls. The calls are words filed in the database; no cut-off is given here.
What was measured:
Escherichia coli [1] = assay: Antibacterial activity against Escherichia coli assessed as inhibition of bacterial growth measured after 16 to 20 hrs by two-fold serial microbroth dilution method; type: functional; conditions: time 16-20 hrs
In short: (§1)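 Broth microdilution in LB and M9 medium. Inoculum adjusted to about 5 × 10⁵ cells/ml. Compound diluted twofold serially in microplate wells, then plates covered and incubated at 37 °C with shaking. Growth read as OD600. MIC taken as the lowest concentration giving no growth after 16–20 h.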

HEK293 [2] = assay: Induction of cell cycle arrest in human HEK293 cells assessed as increase in accumulation of apoptotic cells at sub G1 phase at 71 uM measured after 48 hrs by propidium iodide staining based flow cytometry; conditions: hek293, 48 h
In short: (§2)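 Cell-cycle profiling of HEK293 cells treated with compound or vehicle (0.1% DMSO). Cells harvested (400 × g, 5 min) and fixed in ice-cold 70% ethanol for 24 h at −20 °C. Washed in PBS, treated with RNase A (0.5 mg/ml, 5 min, room temperature), then stained with propidium iodide (50 µg/ml, 30 min). DNA content read by flow cytometry on a linear scale. At least duplicate; mean ± S.E.M.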

[3] = Cytotoxicity against human HEK293 cells assessed as reduction in cell viability measured after 28 hrs by PrestoBlue reagent based fluorescence analysis
In short: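 HEK293 cells seeded at 25*10³ per well in DMEM with 10% FBS, 2 mM L-Glu and 50 µg/ml gentamicin. Cells held 24 h at 37 °C, 5% CO2 before compound was added (final DMSO 0.1%), then incubated 28 h. Viability read by PrestoBlue fluorescence at 590 nm, expressed relative to 0.1% DMSO control (100%). CC50 derived by curve fitting.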

Escherichia coli [4] = assay: Antibacterial activity against ampicillin/cefotaxime/tetracycline/ceftriaxone-resistant Escherichia coli mx7 assessed as inhibition of bacterial growth measured after 16 to 20 hrs by two-fold serial microbroth dilution method; type: functional, organism-based; conditions: time 16-20 hrs
In short: (§3)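 Broth microdilution MIC in LB and M9 medium. Inoculum adjusted to about 5 × 10⁵ cells/ml. Compound serially diluted twofold. Plates covered and incubated at 37 °C with shaking. OD600 read; MIC taken as the lowest concentration giving no growth after 16–20 h.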

Enterobacter cloacae = assay: Antibacterial activity against ampicillin/cefotaxime/tetracycline/ceftriaxone-resistant Enterobacter cloacae O3 assessed as inhibition of bacterial growth measured after 16 to 20 hrs by two-fold serial microbroth dilution method; type: functional, organism-based; conditions: time 16-20 hrs; in short: as §3
Morganella morganii = assay: Antibacterial activity against Morganella morganii R36 assessed as inhibition of bacterial growth measured after 16 to 20 hrs by two-fold serial microbroth dilution method; type: functional, organism-based; conditions: time 16-20 hrs; in short: as §1
Pseudomonas aeruginosa [5] = assay: Antibacterial activity against Pseudomonas aeruginosa R42 assessed as inhibition of bacterial growth measured after 16 to 20 hrs by two-fold serial microbroth dilution method; type: functional, organism-based; conditions: time 16-20 hrs; in short: as §1
Klebsiella pneumoniae = assay: Antibacterial activity against ampicillin/fosfomycin-resistant Klebsiella pneumonia 181210171-2 assessed as inhibition of bacterial growth measured after 16 to 20 hrs by two-fold serial microbroth dilution method; type: functional, organism-based; conditions: time 16-20 hrs; in short: as §3
Enterobacter = assay: Antibacterial activity against Enterobacter sp. O54 assessed as inhibition of bacterial growth measured after 16 to 20 hrs by two-fold serial microbroth dilution method; type: functional, organism-based; conditions: time 16-20 hrs; in short: as §1
Proteus sp. = assay: Antibacterial activity against ampicillin/cefotaxime/tetracycline/ceftriaxone/fosfomycin-resistant Proteus sp. O14 assessed as inhibition of bacterial growth measured after 16 to 20 hrs by two-fold serial microbroth dilution method; type: functional, organism-based; conditions: time 16-20 hrs; in short: as §3
Citrobacter koseri = assay: Antibacterial activity against Citrobacter koseri R38 assessed as inhibition of bacterial growth measured after 16 to 20 hrs by two-fold serial microbroth dilution method; type: functional, organism-based; conditions: time 16-20 hrs; in short: as §1
Pseudomonas aeruginosa [6] = assay: Antibacterial activity against ampicillin/cefotaxime-resistant Pseudomonas aeruginosa ATCC 27853 assessed as inhibition of bacterial growth measured after 16 to 20 hrs by two-fold serial microbroth dilution method; type: functional, organism-based; conditions: time 16-20 hrs; in short: as §3
Hafnia alvei = assay: Antibacterial activity against Ampicillin resistant Hafnia alvei O31 assessed as inhibition of bacterial growth measured after 16 to 20 hrs by two-fold serial microbroth dilution method; type: functional, organism-based; conditions: time 16-20 hrs; in short: as §3
Proteus vulgaris = assay: Antibacterial activity against Proteus vulgaris O41 assessed as inhibition of bacterial growth measured after 16 to 20 hrs by two-fold serial microbroth dilution method; type: functional, organism-based; conditions: time 16-20 hrs; in short: as §1
Candida albicans = assay: Antibacterial activity against ampicillin/cefotaxime/tetracycline/ceftriaxone/fosfomycin-resistant Candida albicans 181210169-1 assessed as inhibition of fungal growth measured after 16 to 20 hrs by two-fold serial microbroth dilution method; type: functional, organism-based; conditions: time 16-20 hrs; in short: as §3
Klebsiella aerogenes = assay: Antibacterial activity against Enterobacter aerogenes R41 assessed as inhibition of bacterial growth measured after 16 to 20 hrs by two-fold serial microbroth dilution method; type: functional, organism-based; conditions: time 16-20 hrs; in short: as §1
Klebsiella oxytoca = assay: Antibacterial activity against Klebsiella oxytoca R48 assessed as inhibition of bacterial growth measured after 16 to 20 hrs by two-fold serial microbroth dilution method; type: functional, organism-based; conditions: time 16-20 hrs; in short: as §1
Staphylococcus aureus = assay: Antibacterial activity against Fosfomycin resistant Staphylococcus aureus ATCC USA 206 assessed as inhibition of bacterial growth measured after 16 to 20 hrs by two-fold serial microbroth dilution method; type: functional, organism-based; conditions: time 16-20 hrs; in short: as §3
Bacillus subtilis = assay: Antibacterial activity against Bacillus subtilis 3HM assessed as inhibition of bacterial growth measured after 16 to 20 hrs by two-fold serial microbroth dilution method; type: functional, organism-based; conditions: time 16-20 hrs; in short: as §1
HEK293 [7] = assay: Induction of cell cycle arrest in human HEK293 cells assessed as increase in accumulation of cells at S phase at 71 uM after 24 hrs by propidium iodide staining based flow cytometry; conditions: hek293, 24 h; in short: as §2
Escherichia coli [8] = assay: Antibacterial activity against Escherichia coli ATCC25922 assessed as inhibition of bacterial growth measured after 16 to 20 hrs by two-fold serial microbroth dilution method; type: functional, organism-based; conditions: ATCC 25922, time 16-20 hrs; in short: as §1
Aeromonas = assay: Antibacterial activity against Aeromonas sp. O9 assessed as inhibition of bacterial growth measured after 16 to 20 hrs by two-fold serial microbroth dilution method; type: functional, organism-based; conditions: time 16-20 hrs; in short: as §1
[9] = Selectivity index, ratio of CC50 for human HEK293 cells to MIC for antibacterial activity against Escherichia coli; type: toxicity; conditions: read-out: Selectivity Index

For `CCn1c(O)c(C(=O)CC2c3c(cc4c(c3OC)OCO4)CCN2C)c(=O)n(CC)c1=S` (stereo not drawn), the MIC (Escherichia coli [1]) was 13.5 µM (≈ 6.23 µg/mL), the Activity (HEK293 [2]) was “Toxic” and the CC50 at 28 h [3] was 71 µM. For the same compound, the Activity (Escherichia coli [4]) was “inactive”, the Activity (Enterobacter cloacae) was “inactive” and the Activity (Morganella morganii) was “inactive”. For the same compound, the Activity (Pseudomonas aeruginosa [5]) was “inactive”, the Activity (Klebsiella pneumoniae) was “inactive” and the Activity (Enterobacter) was “inactive”. The Activity (Proteus sp.) was “inactive”, the Activity (Citrobacter koseri) was “inactive” and the Activity (Pseudomonas aeruginosa [6]) was “inactive”. For the same compound, the Activity (Hafnia alvei) was “inactive”, the Activity (Proteus vulgaris) was “inactive” and the Activity (Candida albicans) was “inactive”. For the same compound, the Activity (Klebsiella aerogenes) was “inactive”, the Activity (Klebsiella oxytoca) was “inactive” and the Activity (Staphylococcus aureus) was “Active”. For the same compound, the Activity (Bacillus subtilis) was “Active”, the Activity (HEK293 [7]) was “Toxic” and the Activity (Escherichia coli [8]) was “inactive”. The Activity (Aeromonas) was “inactive” and the selectivity ratio [9] was 5.5.
